Series [1] concerns Mycobacterium tuberculosis. Kind of series: Antimicrobial activity against Mycobacterium tuberculosis H37Rv ATCC 27294 incubated for 7 days by BacTiter-Glo cell viability assay. It is filed as functional, organism-based.
Series [2] concerns Mycobacterium tuberculosis. The series is described as follows: Antimicrobial activity against Mycobacterium tuberculosis H37Rv SRI 1345 after 7 days. Type of series: functional. The note with it: H37Rv SRI 1345, 168 h. Summed up: (§1)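 MIC in µg/mL, retested on susceptible H37Rv (SRI 1345) in the same panel as single-drug-resistant strains: isoniazid-, rifampin- and ofloxacin-resistant. Percent inhibition recorded at the MIC concentration. Ratio taken as MIC H37Rv / MIC resistant strain.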

The test system of series [3] is Mycobacterium tuberculosis. The series is described as follows: Antimicrobial activity against Mycobacterium tuberculosis H37Rv SRI 1345 assessed as growth inhibition at MIC after 7 days. Type of series: functional. Summed up: as §1
Series [4] has as its system Mycobacterium tuberculosis. The series is described as follows: Antimicrobial activity against Mycobacterium tuberculosis H37Rv SRI 1345 assessed as inhibition of visual growth after 18 to 24 hrs. Type of series: functional. The settings on record: read-out: MBC99.9.
Series [5] relates to Mycobacterium tuberculosis. Kind of series: Ratio of MBC for Mycobacterium tuberculosis H37Rv SRI 1345 to MIC for Mycobacterium tuberculosis H37Rv SRI 1345. Type of series: functional. Summed up: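 MBC read from colony-forming unit counts; ratio computed as MBC / MIC against H37Rv.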
Series [6] deals with Mycobacterium tuberculosis. Kind of series: Antimicrobial activity against non-replicating Mycobacterium tuberculosis H37Rv SRI 1345 assessed as inhibition of visual growth incubated for 7 days under anaerobic condition by low oxygen recovery assay. The note with it: H37Rv SRI 1345, 168 h. It is filed as functional.
Series [7] has as its system Mycobacterium tuberculosis. The series is described as follows: Ratio of MIC for Mycobacterium tuberculosis H37Rv SRI 1345 to MIC for non-replicating Mycobacterium tuberculosis H37Rv SRI 1345. It is filed as functional. Summed up:
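Non-replicating bacilli tested by Low Oxygen Recovery Assay (LORA); ratio computed as MIC H37Rv / LORA MIC.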

The subject of series [8] is Mycobacterium tuberculosis. The series is described as follows: Antimicrobial activity against Mycobacterium tuberculosis H37Rv ATCC 27294 infected in mouse J774 cells assessed as log reduction in bacterial burden at 10 times lower MIC measured 7 days postinfection relative to control. It is filed as functional. Summed up: (§2)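 Macrophages infected with H37Rv and treated at three concentrations 10-fold apart, chosen from the primary-screen H37Rv data. The middle concentration brackets the reported MIC, with the others ten-fold below and ten-fold above it. Read-out is log-reduction of intracellular bacterial burden.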

The subject of series [9] is Mycobacterium tuberculosis. Kind of series: Antimicrobial activity against Mycobacterium tuberculosis H37Rv ATCC 27294 infected in mouse J774 cells assessed as log reduction in bacterial burden at MIC measured 7 days postinfection relative to control. Type of series: functional. Summed up:
as §2

Series [10] deals with Mycobacterium tuberculosis. The series is described as follows: Antimicrobial activity against Mycobacterium tuberculosis H37Rv ATCC 27294 infected in mouse J774 cells assessed as log reduction in bacterial burden at 10 times MIC measured 7 days postinfection relative to control. It is filed as functional. Summed up:
as §2

The subject of series [11] is J774. Kind of series: Cytotoxicity against mouse J774 cells assessed as cell viability at 10 times lower MIC by MTT assay relative to control. It is filed as cell-based.
The test system of series [12] is J774. Kind of series: Cytotoxicity against mouse J774 cells assessed as cell viability at MIC by MTT assay relative to control. It is filed as cell-based.
The test system of series [13] is J774. The series is described as follows: Cytotoxicity against mouse J774 cells assessed as cell viability at 10 times MIC by MTT assay relative to control. It is filed as cell-based.
Series [14] has as its system Mycobacterium tuberculosis. Kind of series: Antimicrobial activity against Mycobacterium tuberculosis H37Rv ATCC 27294 infected in mouse J774 cells assessed as growth inhibition at 10 times lower MIC measured 7 days postinfection. Type of series: functional. Summed up:
as §2

The test system of series [15] is Mycobacterium tuberculosis. The series is described as follows: Antimicrobial activity against Mycobacterium tuberculosis H37Rv ATCC 27294 infected in mouse J774 cells assessed as log reduction in bacterial burden at 10 times lower MIC measured 7 days postinfection relative to rifampicin. Type of series: functional. Summed up:
as §2

[16] abbreviates: H37Rv ATCC 27294, BacTiter-Glo, 168 h.

Broadly, the MIC is the least concentration at which growth counts as inhibited. The IC50 is the concentration needed to halve the response being measured. Lower therefore signals higher potency. By IC90 is commonly meant the concentration at which the effect reaches the 90% level. The low end stands for greater potency, the high end for weaker potency.

In brackets after ≈: the same amount, converted by molar mass.

As to `COC(=O)c1c(C(F)(F)F)[n+]([O-])c2ccc(N3CCN(c4ccc(F)cc4)CC3)cc2[n+]1[O-]`, the MIC in series [1] (H37Rv ATCC 27294, 168 h) is 1.6 µM (≈ 0.746 µg/mL); in series [2] it was 1.5 µg/mL (≈ 3.22 µM); in [6], 0.375 µg/mL (≈ 0.804 µM). The compound also showed an IC50 in series [1] (setting [16]) of 500 nM. This compound also had an IC90 in series [1] (setting [16]) of 800 nM. The “growth inhibition (GI)” value is 78% in series [3] and greater than 90% in series [14]. Further, the MBC in series [4] is 4 µg/mL (≈ 8.58 µM). Further, the results for the Ratio in [5] and in series [7] were 2.6 and 4, respectively. For the same compound, the “log reduction in bacterial burden” value in series [8] was 1.43; in series [9], 1.41; in [10], 3.86. Also, the Activity in the series on J774 [11] amounted to 60%; with J774 [12] it was 64%; with J774 [13], 47%. Also, the “Log reduction in bacterial burden relative to rifampicin” value in [15] is recorded as 3.

Values taken from ChEMBL document CHEMBL3792280, “Design and synthesis of novel quinoxaline derivatives as potential candidates for treatment of multidrug-resistant and latent tuberculosis” (Bioorg Med Chem Lett, 2016).
